Data from ChEMBL document CHEMBL3745688, “Discovery of novel hybrids of diaryl-1,2,4-triazoles and caffeic acid as dual inhibitors of cyclooxygenase-2 and 5-lipoxygenase for cancer therapy” (Eur J Med Chem, 2016).

Assays:
[1] = biological target: T1, Prostaglandin G/H synthase 2 (Rattus norvegicus, UniProt P35355); assay: Inhibition of COX2 in rat abdominal macrophages assessed as PGE2 production pretreated for 30 mins followed by addition of 10 uM arachidonic acid as substrate for 20 mins by EIA
T1 sequence (P35355 whole entry): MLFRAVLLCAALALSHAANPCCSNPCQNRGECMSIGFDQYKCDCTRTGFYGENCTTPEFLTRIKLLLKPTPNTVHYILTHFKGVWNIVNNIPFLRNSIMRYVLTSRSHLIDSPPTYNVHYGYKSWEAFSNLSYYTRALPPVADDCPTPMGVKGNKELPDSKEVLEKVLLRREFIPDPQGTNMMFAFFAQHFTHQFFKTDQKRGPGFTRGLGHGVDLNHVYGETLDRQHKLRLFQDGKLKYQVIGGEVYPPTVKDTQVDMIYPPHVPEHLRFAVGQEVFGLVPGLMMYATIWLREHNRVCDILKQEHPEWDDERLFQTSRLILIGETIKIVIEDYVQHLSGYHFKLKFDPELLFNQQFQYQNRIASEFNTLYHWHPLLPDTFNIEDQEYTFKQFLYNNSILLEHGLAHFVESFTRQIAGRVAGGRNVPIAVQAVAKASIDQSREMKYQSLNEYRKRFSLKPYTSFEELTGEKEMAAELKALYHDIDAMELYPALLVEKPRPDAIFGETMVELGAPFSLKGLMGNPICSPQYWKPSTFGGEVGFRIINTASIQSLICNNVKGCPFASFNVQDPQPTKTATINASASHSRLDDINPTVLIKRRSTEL

[2] = biological target: T2, Polyunsaturated fatty acid 5-lipoxygenase (Rattus norvegicus, UniProt P12527); assay: Inhibition of 5-LOX in Sprague-Dawley rat leukocytes assessed as A23187 stimulated LTB4 production pretreated for 30 mins followed by addition of A23187 for 30 mins by EIA; assay type: cell-based
T2 sequence (P12527 whole entry): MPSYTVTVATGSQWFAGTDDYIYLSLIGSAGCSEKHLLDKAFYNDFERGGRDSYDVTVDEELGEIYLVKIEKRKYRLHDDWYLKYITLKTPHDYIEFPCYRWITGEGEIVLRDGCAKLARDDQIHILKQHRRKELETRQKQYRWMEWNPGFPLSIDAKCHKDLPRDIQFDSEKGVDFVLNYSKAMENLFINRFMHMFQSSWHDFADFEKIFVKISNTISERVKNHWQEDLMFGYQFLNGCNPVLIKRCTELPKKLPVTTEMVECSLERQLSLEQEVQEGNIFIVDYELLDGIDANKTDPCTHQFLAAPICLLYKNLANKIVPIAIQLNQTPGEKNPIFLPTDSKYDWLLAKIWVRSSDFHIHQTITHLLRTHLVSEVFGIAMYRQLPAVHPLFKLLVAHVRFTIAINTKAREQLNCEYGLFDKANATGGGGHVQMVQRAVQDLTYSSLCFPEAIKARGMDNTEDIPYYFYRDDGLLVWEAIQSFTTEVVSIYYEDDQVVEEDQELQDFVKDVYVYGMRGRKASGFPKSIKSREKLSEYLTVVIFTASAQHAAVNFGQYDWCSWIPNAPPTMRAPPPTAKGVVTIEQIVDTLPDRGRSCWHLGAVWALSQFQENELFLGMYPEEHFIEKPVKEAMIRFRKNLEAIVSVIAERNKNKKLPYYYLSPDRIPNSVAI
Summary of the method: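 Rat peritoneal leukocytes collected from Sprague-Dawley rats primed i.p. with 0.2% glycogen (20 mL/kg). Cells in Hanks solution plated at 1.0×10^6/well and held 10 min at 37 °C. Pretreated 30 min with L-cysteine (10 mM), indomethacin (1 mg/L) and compound or DMSO. A23187 added for 30 min. LTB4 in the clarified supernatant measured by EIA; % inhibition from OD; IC50 by Bliss method.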

A549 = assay: Antiproliferative activity against human A549 cells after 72 hrs by MTT assay; assay type: functional, cell-based; settings: A549, 72 h
Summary of the method: (§1)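 Cells seeded at 5×10^4/well, grown 24 h at 37 °C in 5% CO₂, then exposed to compounds dissolved in DMSO at a range of concentrations for 72 h. MTT (5 mg/mL in PBS) added for 4 h, then OD read at 570 nm. IC50 taken from dose-response curves, mean ± S.D. of three independent experiments.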

[3] = Antiproliferative activity against human Caco2 cells after 72 hrs by MTT assay; assay type: functional, cell-based; settings: Caco-2, 72 h; summary of the method: as §1
[4] = Antiproliferative activity against human PC3 cells after 72 hrs by MTT assay; assay type: functional, cell-based; settings: PC-3, 72 h; summary of the method: as §1
[5] = Antiproliferative activity against mouse B16F10 cells after 72 hrs by MTT assay; assay type: functional, cell-based; settings: B16-F10, 72 h; summary of the method: as §1

Row | SMILES | IC50 [1] [µM] | IC50 [2] [µM] | IC50 (A549) [µM] | IC50 [3] [µM] | IC50 [4] [µM] | IC50 [5] [µM]
1 | CC(=O)Oc1ccc(/C=C/C(=O)NCCSc2nc(-c3ccc(S(C)(=O)=O)cc3)n(-c3ccc(F)cc3)n2)cc1OC(C)=O | 0.16 | 0.95 | 17 | 15.1 | 18 | 14.6
2 | CC(=O)Oc1ccc(/C=C/C(=O)NCCSc2nc(-c3ccc(S(N)(=O)=O)cc3)n(-c3ccc(Br)cc3)n2)cc1OC(C)=O | 0.18 | 0.99 | 18.7 | 16.7 | 17 | 15.2
3 | CC(=O)Oc1ccc(/C=C/C(=O)OCCSc2nc(-c3ccc(S(C)(=O)=O)cc3)n(-c3ccccc3)n2)cc1OC(C)=O | 0.92 | 1.21 |  |  |  | 
4 | CC(=O)Oc1ccc(/C=C/C(=O)OCCSc2nc(-c3ccc(S(N)(=O)=O)cc3)n(-c3ccc(F)cc3)n2)cc1OC(C)=O | 0.39 | 1.06 | 12 | 11 | 9.84 | 11
5 | COc1cc(/C=C/C(=O)OCCSc2nc(-c3ccc(S(C)(=O)=O)cc3)n(-c3ccccc3)n2)ccc1O | 0.58 | 0.84 |  |  |  | 
6 | COc1cc(/C=C/C(=O)OCCSc2nc(-c3ccc(S(C)(=O)=O)cc3)n(-c3ccc(C)cc3)n2)ccc1OC(C)=O | 0.87 | 0.98 | 15 | 14.1 | 15.5 | 15.3
7 | NS(=O)(=O)c1ccc(-c2nc(SCCOC(=O)/C=C/c3ccc(O)c(O)c3)nn2-c2ccccc2)cc1 | 0.62 | 0.8 | 14.1 | 15 | 15 | 15
8 | CC(=O)Oc1ccc(/C=C/C(=O)OCCSc2nc(-c3ccc(S(C)(=O)=O)cc3)n(-c3ccc(F)cc3)n2)cc1OC(C)=O | 0.18 | 1.05 | 11.8 | 12.8 | 15.7 | 14.2
9 | CC(=O)Oc1ccc(/C=C/C(=O)NCCCSc2nc(-c3ccc(S(N)(=O)=O)cc3)n(-c3ccccc3)n2)cc1OC(C)=O | 0.63 | 0.97 | 32.7 | 31 | 35.2 | 29.1
10 | O=C(/C=C/c1ccc(O)c(O)c1)OCCc1ccccc1 [CAFFEIC ACID PHENETHYL ESTER] |  |  | 9.72 | 11.3 | 10.2 | 10.7
11 | CC(=O)Oc1ccc(/C=C/C(=O)NCCCSc2nc(-c3ccc(S(C)(=O)=O)cc3)n(-c3ccc(F)cc3)n2)cc1OC(C)=O | 0.17 | 0.98 | 21.8 | 20.8 | 17.6 | 15.2
12 | CC(=O)Oc1ccc(/C=C/C(=O)OCCSc2nc(-c3ccc(S(N)(=O)=O)cc3)n(-c3ccccc3)n2)cc1OC(C)=O | 0.85 | 1.11 |  |  |  | 

The next lines start with results.

Row | IC50 [1] [µM] | IC50 [2] [µM] | IC50 (A549) [µM] | SMILES | IC50 [3] [µM] | IC50 [4] [µM] | IC50 [5] [µM]
13 | 0.64 | 0.77 |  | NS(=O)(=O)c1ccc(-c2nc(SCCCOC(=O)/C=C/c3ccc(O)c(O)c3)nn2-c2ccccc2)cc1 |  |  | 
14 | 0.91 | 1.07 |  | CC(=O)Oc1ccc(/C=C/C(=O)OCCCSc2nc(-c3ccc(S(N)(=O)=O)cc3)n(-c3ccccc3)n2)cc1OC(C)=O |  |  | 
15 | 0.29 | 0.99 | 12.9 | CC(=O)Oc1ccc(/C=C/C(=O)OCCCSc2nc(-c3ccc(S(C)(=O)=O)cc3)n(-c3ccc(Br)cc3)n2)cc1OC(C)=O | 11.7 | 14.9 | 12.8
16 | 0.24 | 0.92 | 9.61 | COc1cc(/C=C/C(=O)OCCSc2nc(-c3ccc(S(C)(=O)=O)cc3)n(-c3ccc(F)cc3)n2)ccc1OC(C)=O | 10.8 | 12.8 | 11.2
17 | 0.29 | 0.94 | 11.1 | COc1cc(/C=C/C(=O)OCCSc2nc(-c3ccc(S(C)(=O)=O)cc3)n(-c3ccc(Br)cc3)n2)ccc1OC(C)=O | 12.1 | 13.1 | 12.4
18 | 0.62 | 0.96 |  | COc1cc(/C=C/C(=O)OCCSc2nc(-c3ccc(S(C)(=O)=O)cc3)n(-c3ccccc3)n2)ccc1OC(C)=O |  |  | 
19 | 0.19 | 1.06 | 10.2 | CC(=O)Oc1ccc(/C=C/C(=O)OCCSc2nc(-c3ccc(S(C)(=O)=O)cc3)n(-c3ccc(C(F)(F)F)cc3)n2)cc1OC(C)=O | 11.3 | 14.5 | 11.5
20 | 0.24 | 0.99 | 23.3 | CC(=O)Oc1ccc(/C=C/C(=O)NCCCSc2nc(-c3ccc(S(C)(=O)=O)cc3)n(-c3ccc(Br)cc3)n2)cc1OC(C)=O | 26.1 | 23.9 | 16.4
21 | 0.31 | 1.05 |  | CC(=O)Oc1ccc(/C=C/C(=O)OCCSc2nc(-c3ccc(S(N)(=O)=O)cc3)n(-c3ccc(Br)cc3)n2)cc1OC(C)=O |  |  | 
22 | 0.37 | 0.79 | 11.2 | CS(=O)(=O)c1ccc(-c2nc(SCCCOC(=O)/C=C/c3ccc(O)c(O)c3)nn2-c2ccc(Br)cc2)cc1 | 12.4 | 12.3 | 13.1
23 | 0.23 | 0.92 | 9.65 | COc1cc(/C=C/C(=O)OCCSc2nc(-c3ccc(S(C)(=O)=O)cc3)n(-c3ccc(C(F)(F)F)cc3)n2)ccc1OC(C)=O | 10.8 | 9.81 | 10.5
24 | 0.67 | 1.28 | 19.7 | NS(=O)(=O)c1ccc(-c2nc(SCCOC(=O)/C=C/c3ccccc3)nn2-c2ccc(Br)cc2)cc1 | 20.9 | 20.1 | 21.2
25 | 0.36 | 1.03 | 9.92 | CC(=O)Oc1ccc(/C=C/C(=O)OCCCSc2nc(-c3ccc(S(N)(=O)=O)cc3)n(-c3ccc(F)cc3)n2)cc1OC(C)=O | 11.5 | 10.5 | 10.9
26 |  |  | > 100 | O=C(O)/C=C/c1ccc(O)c(O)c1 [CAFFEIC ACID] | > 100 | > 100 | > 100
27 | 0.67 | 0.85 | 13.8 | CS(=O)(=O)c1ccc(-c2nc(SCCOC(=O)/C=C/c3ccc(O)c(O)c3)nn2-c2ccccc2)cc1 | 14.8 | 14.6 | 15
